Structures can show the parent of a compound that is named as a salt. Calls of active or inactive are those of the source. No cut-off for these calls is given here.
Columns and labels:
L1210 [1] = test: Ratio of spermidine Km to compound Ki for polyamine transport system in mouse L1210 cells; assay type: cell-based
Procedure, shortened: (§1)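 2 × 10^6 L1210 cells in 0.6 mL HBSS/20 mM HEPES, 10 min uptake at 37 °C of 1 μM [14C]spermidine with increasing competitor concentrations. IC50 obtained by iterative sigmoidal curve fitting, Ki by Cheng-Prusoff. Spermidine Km from Lineweaver-Burke analysis of uptake at rising labelled substrate. Mean ± SD, three determinations.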

[2] = Inhibition of [14C]spermidine uptake at polyamine transport system in mouse L1210 cells after 10 mins; assay type: cell-based; procedure, shortened: as §1
L1210 [3] = test: Drug uptake in mouse L1210 cells expressing polyamine transport system in presence of ornithine decarboxylase inhibitor DFMO after 48 hrs by HPLC; details: l1210, 48 h
[4] = Cytostatic toxicity against mouse L1210 cells expressing polyamine transport system assessed as cell viability at 100 uM after 48 hrs by trypan blue assay; assay type: ADME, cell-based
Procedure, shortened: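 L1210 cells exposed 48 h to 100 μM compound, viability scored by Trypan blue exclusion.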

CHO = test: Drug uptake in CHO cells expressing polyamine transport system after 24 hrs by HPLC; assay type: ADME, cell-based, Cricetulus griseus; details: chinese hamster
Procedure, shortened: (§2)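 Compound given at 0.1 to 100 μM for 24 h exposure; medium RPMI 1640/10% FCS with 2 mM aminoguanidine. CHO cells seeded at 2 × 10^5 cells/mL and dosed 24 h after seeding. L1210 cells seeded at 4 × 10^4 cells/mL and dosed at seeding. Cells washed thrice in cold 0.14 M NaCl, sonicated in 0.2 N HClO4. Extracts analysed by ion-pair C18 HPLC with post-column OPA/N-acetylcysteine fluorescence (ex 345, em 455 nm). Protein measured on pellet.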

L1210 [5] = test: Drug uptake in mouse L1210 cells expressing polyamine transport system after 24 hrs by HPLC; assay type: ADME, cell-based; details: l1210, 24 h; procedure, shortened: as §2
[6] = Cytostatic toxicity against mouse L1210 cells expressing polyamine transport system assessed as reduction in cell growth at 10 uM after 48 hrs by MTT assay; assay type: ADME, cell-based
Procedure, shortened: (§3)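 L1210 cells seeded at 5 × 10^4 cells/mL in RPMI 1640 with 10% FCS and 2 mM aminoguanidine, 37 °C, 5% CO2. Compound added at seeding, 48 h exposure. Growth read as MTT formazan absorbance at 540 nm. Growth taken relative to untreated control cells. Means of three or more experiments.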

L1210 [7] = test: Ratio of drug uptake in mouse L1210 cells at 10 uM in presence of 5 mM ornithine decarboxylase inhibitor DFMO to drug uptake in mouse L1210 cells at 10 uM after 48 hrs by HPLC; assay type: ADME, cell-based; details: l1210, 48 h
Procedure, shortened: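 L1210 cells seeded at 4 × 10^4 cells/mL and given 10 μM conjugate at seeding, ±5 mM DFMO, medium containing 2 mM aminoguanidine. Harvest at 48 h, washed in cold 0.14 M NaCl, perchloric extract. Intracellular conjugate measured by ion-pair HPLC with OPA fluorescence. Ratio is DFMO/control accumulation. Mean ± SD of three determinations; Student's t test.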

L1210 [8] = test: Cytostatic toxicity against mouse L1210 cells expressing polyamine transport system after 48 hrs by MTT assay; assay type: ADME, cell-based; details: l1210, 48 h; procedure, shortened: as §3
L1210 [9] = test: Inhibition of reversion of DFMO-induced cytostatic effect against mouse L1210 cells expressing polyamine transport system at 20 uM pretreated with 1 uM spermine for 24 hrs after DFMO addition measured after 48 hrs by MTT assay; assay type: functional, cell-based
Procedure, shortened: (§4)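 L1210 cells seeded in 5 mM DFMO. After 24 h, free putrescine, spermidine or spermine added with or without 20 μM test compound. Growth measured by MTT assay 48 h later.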

L1210 [10] = test: Inhibition of reversion of DFMO-induced cytostatic effect against mouse L1210 cells expressing polyamine transport system at 20 uM pretreated with 20 uM spermidine for 24 hrs after DFMO addition measured after 48 hrs by MTT assay; assay type: functional, cell-based; procedure, shortened: as §4
L1210 [11] = test: Cytostatic toxicity against mouse L1210 cells expressing polyamine transport system assessed as effect on cell growth upto 20 uM after 48 hrs by MTT assay; assay type: ADME, cell-based; details: l1210, 48 h; procedure, shortened: as §3
L1210 [12] = test: Inhibition of reversion of DFMO-induced cytostatic effect against mouse L1210 cells expressing polyamine transport system at 20 uM pretreated with 100 uM putrescine for 24 hrs after DFMO addition measured after 48 hrs by MTT assay; assay type: functional, cell-based; procedure, shortened: as §4

Drug uptake (CHO)	Drug uptake (L1210 [5])	SMILES	Ratio (L1210 [1])	Ki [2]	also measured
–	–	NCCCCCCCCNC1=Nc2ccccc2CCC1	0.019	126 µM	–
Dose-dependent effect	Dose-dependent effect	Cl.NCCCCNCCCCNC1=NCCCCC1	0.43	5.47 µM	Drug uptake (L1210 [3]): Active; viability at 48 h, 100 µM [4]: > 95%; inhibition at 48 h, 10 µM [6]: 65%
Dose-dependent effect	Dose-dependent effect	Cl.Cl.NCCCCNC1=Nc2ccccc2CCC1	0.067	35.1 µM	–
Dose-dependent effect	Dose-dependent effect	Cl.NCCCCNCCCNC1=NCCCCC1	0.16	14.6 µM	Drug uptake (L1210 [3]): Active; viability at 48 h, 100 µM [4]: > 95%; Ratio (L1210 [7]): 4; inhibition at 48 h, 10 µM [6]: 30%
–	–	NCCCNCCCNCCCNC1=Nc2ccccc2CCC1	2.69	0.88 µM	–
–	–	Cl.NCCCNCCCCNCCCNC1=Nc2ccc(Br)cc2CCC1	16.9	0.14 µM	Activity (L1210 [8]): Toxic
–	–	Cl.NCCCNCCCCNCCCNC1=Nc2ccc(N)cc2CCC1	12.5	0.19 µM	Activity (L1210 [8]): Toxic
Dose-dependent effect	Dose-dependent effect	Cl.NCCCNCCCCNCCCNC1=Nc2ccccc2CCC1	15.8	0.15 µM	Drug uptake (L1210 [3]): Active
–	–	NCCCNCCCCNCCCN	1.77	1.34 µM	–
–	–	COc1ccc2c(c1)CCCC(NCCCNCCCCNCCCN)=N2.Cl	10.3	0.23 µM	Activity (L1210 [8]): Toxic
Dose-dependent effect	Dose-dependent effect	Cl.NCCCCNCCCNC1=Nc2ccccc2CCC1	0.54	4.4 µM	–
Dose-dependent effect	Dose-dependent effect	Cl.NCCCNCCCCNC1=NCCCCC1	0.053	44.7 µM	Drug uptake (L1210 [3]): Active
–	–	NCCCCCCCCN	0.098	24.1 µM	–
–	–	NCCCNCCCNCCCN [NORSPERMINE]	1.57	1.51 µM	–
–	–	NCCCNC[C@@H](O)[C@@H](O)CNCCCNC1=Nc2ccccc2CCC1	1.05	2.25 µM	–
Dose-dependent effect	Dose-dependent effect	Cl.NCCCNCCCNC1=NCCCCC1	0.015	161 µM	Drug uptake (L1210 [3]): Active
–	–	NCCCCCCCCNC1=NCCCCC1	0.013	183 µM	–
Dose-dependent effect	Dose-dependent effect	Cl.Cl.NCCCCNC1=NCCCCC1	0.003	763 µM	Drug uptake (L1210 [3]): Active
–	–	NCCCCNCCCCNCCCCNC1=Nc2ccccc2CCC1	11.9	0.2 µM	–
Dose-dependent effect	Dose-dependent effect	Cl.NCCCCCNCCCNC1=NCCCCC1	0.051	45.9 µM	Drug uptake (L1210 [3]): Active
–	–	NCCCCNCCCCN [HOMOSPERMIDINE]	1.03	2.3 µM	–
–	–	Cl.NCCCNCCCCNCCCNC1=Nc2ccc([N+](=O)[O-])cc2CCC1	19.8	0.12 µM	inhibition (L1210 [9]): Active; inhibition (L1210 [10]): Active; Activity (L1210 [11]): Non-toxic; inhibition (L1210 [12]): Active
–	–	NCCCNC[C@@H](O)[C@@H](O)CNCCCN	0.45	5.27 µM	–
Dose-dependent effect	Dose-dependent effect	Cl.NCCCNCCCCNCCCNC1=NCCCCC1	6.77	0.35 µM	Drug uptake (L1210 [3]): Active
–	–	NCCCCNCCCCNCCCCN [HOMOSPERMINE]	3.25	0.73 µM	–
–	–	NCCCNCCCN [NORSPERMIDINE TRIHYDROCHLORIDE]	0.46	5.12 µM	–
–	–	NCCCCCNCCCN	0.29	8.03 µM	–
–	–	NCCCCN [PUTRESCINE DIHYDROCHLORIDE]	0.011	208 µM	–

Source: ChEMBL document CHEMBL1275328, “Targeting the polyamine transport system with benzazepine- and azepine-polyamine conjugates” (J Med Chem, 2010)
